Laboratory results from ChEMBL document CHEMBL5303300, “EUbOPEN Chemogenomics Library - Multiplex” (2023).
Values joined by “and” are separate entries in the source; they are usually repeats but may differ in a detail not shown here. Equal values may be shown once.

Tested on: U2OS
Test: Multiplex assay against U2OS
Type: toxicity, cell-based
Settings: human, number of replicates 2
Outline: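 Hoechst33342, BioTracker Green Microtubule Cytoskeleton Dye, MitoTracker Red and Annexin V Alexa Fluor 680 were added to live cells at seeding, and imaging on a CQ1 microscope at 37°C and 5% CO2 followed compound addition. Gating by CellPathfinder machine learning separated cells into Hoechst high-intensity objects or normal cells, then normal cells into healthy, pyknosed or fragmented nuclei, then pyknosed cells into mitotic or apoptotic. Per cents of healthy-nucleus cells are reported for the tubulin, mitochondrial-mass and membrane-permeability phenotypes.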

[1] = 12 h, 1 µM, compound concentration 1 uM
[2] = 12 h, 10 µM, compound concentration 10 uM
[3] = 24 h, 1 µM, compound concentration 1 uM
[4] = 24 h, 10 µM, compound concentration 10 uM
[5] = 48 h, 1 µM, compound concentration 1 uM
[6] = 48 h, 10 µM, compound concentration 10 uM

CS(=O)(=O)c1ccc(C(=O)Nc2cccc(COc3ccc(Br)cc3CN[C@H]3CCC[C@@H]3O)c2)c(Cl)c1.O=CO
Population Apoptotic (%) [1]: 50% and 70% | Population Healthy Nuclei (%) [1]: 78% and 79% | Population Hoechst High Intensity Objects (%) [1]: 0% | Population Normal (%) [1]: 100% | Population Apoptotic (%) [2]: 59% and 100% | Population Healthy Nuclei (%) [2]: 70% and 80% | Population Hoechst High Intensity Objects (%) [2]: 0% | Population Normal (%) [2]: 99% and 100% | Population Apoptotic (%) [3]: 87% and 73% | Population Healthy Nuclei (%) [3]: 71% and 82% | Population Hoechst High Intensity Objects (%) [3]: 0% | Population Normal (%) [3]: 100% | Population Apoptotic (%) [4]: 88% and 79% | Population Healthy Nuclei (%) [4]: 47% and 63% | Population Hoechst High Intensity Objects (%) [4]: 0% | Population Normal (%) [4]: 100% and 99% | Population Apoptotic (%) [5]: 44% and 86% | Population Healthy Nuclei (%) [5]: 80% and 83% | Population Hoechst High Intensity Objects (%) [5]: 0% | Population Normal (%) [5]: 100% | Population Apoptotic (%) [6]: 92% | Population Healthy Nuclei (%) [6]: 50% and 57% | Population Hoechst High Intensity Objects (%) [6]: 1% and 0% | Population Normal (%) [6]: 98% and 100%

CCc1cnn2c(NCc3ccc[n+]([O-])c3)cc(N3CCCCC3CCO)nc12 (configuration not stated)
Population Apoptotic (%) [1]: 58% and 91% | Population Healthy Nuclei (%) [1]: 22% and 40% | Population Hoechst High Intensity Objects (%) [1]: 0% | Population Membrane Permeable-Phenotype (%) [1]: 25% and 12% | Population Mitochondria Different-Phenotype (%) [1]: 12% and 2% | Population Normal (%) [1]: 100% | Population Pyknosed Nuclei (%) [1]: 34% and 49% | Population Tubulin-Different-Phenotype (%) [1]: 75% and 86% | Population Apoptotic (%) [2]: 78% and 66% | Population Fragmented Nuclei (%) [2]: 17% and 14% | Population Healthy Nuclei (%) [2]: 40% and 47% | Population Hoechst High Intensity Objects (%) [2]: 0% | Population Mitochondria Different-Phenotype (%) [2]: 11% and 0% | Population Mitotic Cells (%) [2]: 21% and 33% | Population Normal (%) [2]: 100% | Population Pyknosed Nuclei (%) [2]: 42% and 38% | Population Tubulin-Different-Phenotype (%) [2]: 44% and 76% | Population Apoptotic (%) [3]: 100% | Population Healthy Nuclei (%) [3]: 20% and 30% | Population Hoechst High Intensity Objects (%) [3]: 0% and 1% | Population Membrane Permeable-Phenotype (%) [3]: 20% and 10% | Population Mitotic Cells (%) [3]: 0% | Population Normal (%) [3]: 100% and 98% | Population Pyknosed Nuclei (%) [3]: 32% and 53% | Population Tubulin-Different-Phenotype (%) [3]: 100% and 82% | Population Apoptotic (%) [4]: 87% and 82% | Population Fragmented Nuclei (%) [4]: 14% and 12% | Population Healthy Nuclei (%) [4]: 34% and 33% | Population Hoechst High Intensity Objects (%) [4]: 4% and 1% | Population Membrane Permeable-Phenotype (%) [4]: 6% and 10% | Population Mitochondria Different-Phenotype (%) [4]: 6% and 8% | Population Mitotic Cells (%) [4]: 12% and 17% | Population Normal (%) [4]: 95% and 98% | Population Pyknosed Nuclei (%) [4]: 51% and 53% | Population Tubulin-Different-Phenotype (%) [4]: 43% and 63% | Population Apoptotic (%) [5]: 100% and 97% | Population Healthy Nuclei (%) [5]: 25% and 16% | Population Hoechst High Intensity Objects (%) [5]: 0% and 3% | Population Membrane Permeable-Phenotype (%) [5]: 12% and 31% | Population Mitochondria Different-Phenotype (%) [5]: 25% and 21% | Population Mitotic Cells (%) [5]: 0% and 2% | Population Normal (%) [5]: 100% and 96% | Population Pyknosed Nuclei (%) [5]: 28% and 74% | Population Tubulin-Different-Phenotype (%) [5]: 75% and 100% | Population Apoptotic (%) [6]: 95% and 82% | Population Fragmented Nuclei (%) [6]: 10% and 19% | Population Healthy Nuclei (%) [6]: 18% and 11% | Population Hoechst High Intensity Objects (%) [6]: 1% | Population Mitochondria Different-Phenotype (%) [6]: 45% and 33% | Population Normal (%) [6]: 98% | Population Pyknosed Nuclei (%) [6]: 71% and 68% | Population Tubulin-Different-Phenotype (%) [6]: 81% and 83%

CCn1c(-c2nonc2N)nc2cncc(C(=O)N3CC[C@H](N)C3)c21.Cl
Population Apoptotic (%) [1]: 50% and 90% | Population Fragmented Nuclei (%) [1]: 13% and 3% | Population Healthy Nuclei (%) [1]: 73% and 87% | Population Hoechst High Intensity Objects (%) [1]: 0% | Population Membrane Permeable-Phenotype (%) [1]: 0% and 1% | Population Mitochondria Different-Phenotype (%) [1]: 4% and 0% | Population Normal (%) [1]: 100% | Population Pyknosed Nuclei (%) [1]: 13% and 9% | Population Tubulin-Different-Phenotype (%) [1]: 72% and 77% | Population Apoptotic (%) [2]: 75% and 35% | Population Healthy Nuclei (%) [2]: 69% and 78% | Population Hoechst High Intensity Objects (%) [2]: 0% | Population Membrane Permeable-Phenotype (%) [2]: 5% and 0% | Population Mitochondria Different-Phenotype (%) [2]: 0% | Population Mitotic Cells (%) [2]: 25% and 64% | Population Normal (%) [2]: 100% | Population Pyknosed Nuclei (%) [2]: 8% and 16% | Population Tubulin-Different-Phenotype (%) [2]: 67% and 87% | Population Apoptotic (%) [3]: 80% and 96% | Population Fragmented Nuclei (%) [3]: 5% and 3% | Population Healthy Nuclei (%) [3]: 80% and 87% | Population Hoechst High Intensity Objects (%) [3]: 0% | Population Membrane Permeable-Phenotype (%) [3]: 7% and 0% | Population Mitochondria Different-Phenotype (%) [3]: 3% and 1% | Population Normal (%) [3]: 100% | Population Pyknosed Nuclei (%) [3]: 14% and 9% | Population Tubulin-Different-Phenotype (%) [3]: 71% and 79% | Population Apoptotic (%) [4]: 55% and 57% | Population Fragmented Nuclei (%) [4]: 17% and 8% | Population Healthy Nuclei (%) [4]: 67% and 77% | Population Hoechst High Intensity Objects (%) [4]: 0% | Population Membrane Permeable-Phenotype (%) [4]: 2% and 3% | Population Mitochondria Different-Phenotype (%) [4]: 0% and 1% | Population Mitotic Cells (%) [4]: 44% and 42% | Population Normal (%) [4]: 100% | Population Pyknosed Nuclei (%) [4]: 15% and 14% | Population Tubulin-Different-Phenotype (%) [4]: 79% and 89% | Population Apoptotic (%) [5]: 60% and 82% | Population Healthy Nuclei (%) [5]: 71% and 89% | Population Hoechst High Intensity Objects (%) [5]: 0% | Population Membrane Permeable-Phenotype (%) [5]: 7% and 1% | Population Mitochondria Different-Phenotype (%) [5]: 2% and 0% | Population Mitotic Cells (%) [5]: 40% and 17% | Population Normal (%) [5]: 100% | Population Pyknosed Nuclei (%) [5]: 9% and 6% | Population Tubulin-Different-Phenotype (%) [5]: 76% and 81% | Population Apoptotic (%) [6]: 75% and 74% | Population Fragmented Nuclei (%) [6]: 15% and 5% | Population Healthy Nuclei (%) [6]: 69% and 79% | Population Hoechst High Intensity Objects (%) [6]: 0% | Population Membrane Permeable-Phenotype (%) [6]: 3% and 4% | Population Mitochondria Different-Phenotype (%) [6]: 0% | Population Mitotic Cells (%) [6]: 25% | Population Normal (%) [6]: 100% and 99% | Population Pyknosed Nuclei (%) [6]: 15% | Population Tubulin-Different-Phenotype (%) [6]: 68% and 91%

C=CC(=O)Nc1ccc2[nH]c(=O)n(C3CCN(Cc4ccc(-c5ccc6c(c5)NC(=O)CO6)cc4)CC3)c2c1 [RL2578]
Population Fragmented Nuclei (%) [1]: 5% and 4% | Population Healthy Nuclei (%) [1]: 66% and 83% | Population Hoechst High Intensity Objects (%) [1]: 0% | Population Mitochondria Different-Phenotype (%) [1]: 4% and 0% | Population Normal (%) [1]: 100% | Population Pyknosed Nuclei (%) [1]: 27% and 11% | Population Tubulin-Different-Phenotype (%) [1]: 58% and 84% | Population Apoptotic (%) [2]: 66% | Population Fragmented Nuclei (%) [2]: 18% and 9% | Population Healthy Nuclei (%) [2]: 57% and 80% | Population Hoechst High Intensity Objects (%) [2]: 0% | Population Membrane Permeable-Phenotype (%) [2]: 13% and 7% | Population Mitochondria Different-Phenotype (%) [2]: 13% and 30% | Population Mitotic Cells (%) [2]: 33% | Population Normal (%) [2]: 100% | Population Pyknosed Nuclei (%) [2]: 23% and 9% | Population Tubulin-Different-Phenotype (%) [2]: 31% and 46% | Population Apoptotic (%) [3]: 85% and 74% | Population Fragmented Nuclei (%) [3]: 8% and 4% | Population Healthy Nuclei (%) [3]: 75% and 86% | Population Hoechst High Intensity Objects (%) [3]: 0% | Population Membrane Permeable-Phenotype (%) [3]: 11% and 1% | Population Mitochondria Different-Phenotype (%) [3]: 8% and 2% | Population Mitotic Cells (%) [3]: 14% and 25% | Population Normal (%) [3]: 100% | Population Pyknosed Nuclei (%) [3]: 15% and 9% | Population Tubulin-Different-Phenotype (%) [3]: 76% and 87% | Population Apoptotic (%) [4]: 61% and 54% | Population Fragmented Nuclei (%) [4]: 9% and 8% | Population Healthy Nuclei (%) [4]: 54% and 78% | Population Hoechst High Intensity Objects (%) [4]: 1% and 0% | Population Membrane Permeable-Phenotype (%) [4]: 0% and 5% | Population Mitotic Cells (%) [4]: 38% and 45% | Population Normal (%) [4]: 98% and 99% | Population Pyknosed Nuclei (%) [4]: 35% and 12% | Population Tubulin-Different-Phenotype (%) [4]: 39% and 47% | Population Apoptotic (%) [5]: 83% and 70% | Population Healthy Nuclei (%) [5]: 68% and 90% | Population Hoechst High Intensity Objects (%) [5]: 0% | Population Membrane Permeable-Phenotype (%) [5]: 8% and 0% | Population Mitochondria Different-Phenotype (%) [5]: 4% and 0% | Population Mitotic Cells (%) [5]: 16% and 30% | Population Normal (%) [5]: 100% | Population Pyknosed Nuclei (%) [5]: 16% and 6% | Population Tubulin-Different-Phenotype (%) [5]: 80% and 84% | Population Apoptotic (%) [6]: 76% and 68% | Population Fragmented Nuclei (%) [6]: 13% and 10% | Population Healthy Nuclei (%) [6]: 53% and 70% | Population Hoechst High Intensity Objects (%) [6]: 0% and 1% | Population Membrane Permeable-Phenotype (%) [6]: 10% and 5% | Population Mitochondria Different-Phenotype (%) [6]: 7% and 18% | Population Mitotic Cells (%) [6]: 23% and 31% | Population Normal (%) [6]: 100% and 98% | Population Pyknosed Nuclei (%) [6]: 32% and 19% | Population Tubulin-Different-Phenotype (%) [6]: 71% and 59%
